Entries after “also recorded” stand apart in the source; their conditions may differ.
Legend:
RWPE-1 cells = assay: Cell viability dose response in slow growing cells; type: cell-based, human; conditions: 72 h dose response 5-80 µM
Summary of the method: (§1)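 Cells cultured in EMEM, DMEM or RPMI 1640 with 10% FBS, seeded at 1,600 cells/well 6-12 h before treatment. Exposed up to 72 h to test compound (5-80 µM), DMSO as negative control, or 20 µM benzethonium chloride as kill control. CellTox Green in medium; live imaging gave toxicity (green fluorescence) and proliferation (phase-contrast confluency). Replicate sets.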

[1] = target: MgcRacGAP-stimulated activity of wild type Rac1 (Homo sapiens, UniProt Q9H0H5); assay: Multiple-turnover GTPase assay with wild type Rac1; type: biochemical; conditions: wild type Rac1, data not shown
Sequence of MgcRacGAP-stimulated activity of wild type Rac1 (Q9H0H5 345-618): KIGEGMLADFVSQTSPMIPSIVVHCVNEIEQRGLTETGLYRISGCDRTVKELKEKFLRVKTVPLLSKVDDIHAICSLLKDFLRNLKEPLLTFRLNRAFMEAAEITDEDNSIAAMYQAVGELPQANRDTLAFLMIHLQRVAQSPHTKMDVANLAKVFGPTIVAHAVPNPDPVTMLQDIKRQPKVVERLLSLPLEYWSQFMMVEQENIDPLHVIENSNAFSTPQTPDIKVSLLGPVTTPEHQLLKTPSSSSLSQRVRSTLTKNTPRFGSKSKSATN
Summary of the method: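 Wild-type Rac1 […] in the 2x mix, combined with test compound in GTPase/GAP buffer. MgcRacGAP serially diluted in (0.1-100 nM) and held 2 h at room temperature. Started with 2x GTP (10 µM) and run 2 h more. Remaining GTP read by GTPase-Glo reagent (30 min), then detection solution; luminescence read after 10 min.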

MDA-MB-231 cells [2] = assay: Scratch-wound Matrigel invasion; type: cell-based, human; conditions: 10-40 µM, increasing concentrations
Summary of the method: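 MDA-MB-231 cells at 40,000/well on Matrigel-precoated plates. After 16 h, near-confluent monolayers scratched, washed and overlaid with Matrigel (8 mg/mL). After 30 min at 37°C, medium with DMSO or test compound (10-40 µM final) added. Scratch-wound imaging followed; relative wound density computed per image; n=4.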

[3] = target: T1, BCR(1010-1271) GAP domain (Homo sapiens, UniProt P11274); assay: Counter/selectivity GAP activity assay with BCR GAP domain in place of MgcRacGAP; type: biochemical
T1 sequence (P11274 1010-1271): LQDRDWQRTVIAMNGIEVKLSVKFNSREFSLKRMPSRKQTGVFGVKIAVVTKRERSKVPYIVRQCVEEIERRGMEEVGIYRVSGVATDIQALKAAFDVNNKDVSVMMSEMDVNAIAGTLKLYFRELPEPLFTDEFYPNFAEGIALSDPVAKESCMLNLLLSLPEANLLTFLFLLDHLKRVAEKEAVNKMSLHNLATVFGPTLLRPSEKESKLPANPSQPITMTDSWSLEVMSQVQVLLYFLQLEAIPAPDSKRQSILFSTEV
Summary of the method: (§2)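 Same buffer as the primary assay: Rac1(F28L) 600 nM, 150 µM GTP, 2% DMSO, 2 h at room temperature. GAP domain is BCR(1010-1271) at 200 nM or p50RhoGAP(205-439) at 50 nM, doses set for similar signal window. Test compound at 0.1-100 µM, with or without pre-incubation before GTP start. Read-out is ADP Hunter Plus fluorescence (ex 530/em 590 nm), normalized to plate controls.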

A549 cells [4] = type: cell-based, human; conditions: 25 µM
Summary of the method: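 A549 cells in chamber slides, treated 3-48 h with DMSO or 25 µM test compound. Stained with phalloidin, Hoechst 33342, anti-α-tubulin and anti-MgcRacGAP. Cells scored as normal (mononuclear), mitotic (rounded), multinuclear or dead in at least eight random fields per condition. Reported as average percentage per time point.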

A549 cells [5] = assay: FUCCI cell cycle reporter assay; type: cell-based, human; conditions: 80 µM, from 6 h after exposure
Summary of the method: (§3)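 A549 cells at 50,000/well received Premo gemini-GFP (G2/M) and Cdt-RFP (G1/S) 1:1 24 h after plating. After overnight incubation, replated at 1,600 cells/well. Imaged hourly by phase contrast, green and red fluorescence. 14 h later given 80 µM test compound, DMSO, or 20 µM benzethonium chloride, then followed hourly.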

[6] = target: MgcRacGAP GAP activity on wild type Rac1 (Homo sapiens, UniProt Q9H0H5); assay: Single turnover GAP assay with GTP-loaded wild type Rac1; type: biochemical; conditions: GTP-loaded wild type Rac1, 50 µM
Sequence of MgcRacGAP GAP activity on wild type Rac1 (Q9H0H5 345-618): as the sequence (Q9H0H5 345-618) above

[7] = tested on: essential replicative helicase of Staphylococcus aureus; conditions: 80 µM, ref PubChem AID 485395; cited from earlier work
HeLa cells [8] = type: cell-based, human
Summary of the method: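 HeLa cells synchronized by double thymidine block: 2 mM thymidine at plating for 19 h, three PBS washes, release into fresh medium, second 2 mM block 9 h later, washed after 16 h. Released with or without test compound (10-80 µM) or nocodazole (165 nM). Tracked by live-cell phase imaging for cell rounding and death.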

Rac1-MgcRacGAP complex = Rac1-MgcRacGAP complex (Homo sapiens, UniProt P63000+Q9H0H5, Q61L); assay: MgcRacGAP - Rac1 Q61L binding assay, bio-layer interferometry; conditions: 12.5-50 µM, dose dependent
Sequence of Rac1-MgcRacGAP complex (Q9H0H5 345-618, stated change not applied, one chain of several): as the sequence (Q9H0H5 345-618) above

HeLa cells [9] = assay: Immunofluorescence analysis of cell division morphology; type: cell-based, human; conditions: 25 µM, 48 h
Summary of the method: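 HeLa cells on fibronectin-coated coverslips, treated 3-48 h with DMSO or 25 µM test compound. Fixed in ice-cold methanol and stained with mouse anti-α-tubulin and goat anti-MgcRacGAP. Detected with Alexa Fluor 488 and 647 secondaries; DAPI-containing mountant. Imaged by widefield fluorescence microscopy.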

MDA-MB-231 cells [10] = assay: Cytotoxicity, CellTox Green live cell imaging; type: cell-based, human
Summary of the method: as §1

[11] = target: T2, p50RhoGAP(205-439) GAP domain (Mus musculus, UniProt Q5FWK3); assay: Selectivity GAP activity assay with p50RhoGAP GAP domain; type: biochemical
T2 sequence (Q5FWK3 205-439): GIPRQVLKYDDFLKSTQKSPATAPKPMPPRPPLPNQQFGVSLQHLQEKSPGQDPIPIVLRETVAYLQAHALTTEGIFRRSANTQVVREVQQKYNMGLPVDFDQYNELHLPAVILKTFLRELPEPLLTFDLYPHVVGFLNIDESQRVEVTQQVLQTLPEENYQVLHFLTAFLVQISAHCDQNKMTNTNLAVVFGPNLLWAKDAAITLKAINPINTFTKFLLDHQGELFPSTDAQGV
Summary of the method: as §2

[12] = target: MgcRacGAP(345-618) GAP domain (Homo sapiens, UniProt Q9H0H5); assay: Primary biochemical GAP activity assay, Rac1
Sequence of MgcRacGAP(345-618) GAP domain (Q9H0H5 345-618): as the sequence (Q9H0H5 345-618) above
Summary of the method: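 Rac1(F28L) 600 nM with MgcRacGAP(345-618) at 2 nM in 15 mM Hepes pH 7.5, 20 mM NaCl, 1 mM EGTA, 0.02% Tween 20, 0.1 mg/mL BSA, 2% DMSO, 150 µM GTP; 2 h at room temperature. GDP detected by ADP Hunter Plus at half volumes (resorufin ex 530/em 590 nm). Test compound at 0.1-100 µM, with or without protein pre-incubation before GTP; n=8; control-normalized, fits constrained 0-100%.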

A549 cells [13] = assay: Cytotoxicity by live cell imaging; type: cell-based, human; conditions: 80 µM
Summary of the method: as §3

MDA-MB-231 cells [14] = assay: Cell proliferation by live cell imaging; type: cell-based, human
Summary of the method: as §1

A549 cells [15] = assay: Cellular movement, tracking of individual cells in 2D culture; type: cell-based, human; conditions: 25 µM, 24 h
Summary of the method: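 A549 cells seeded at 10,000/well and given DMSO or 25 µM test compound 6 h later. Imaged every 5 min with a 20x objective for 24 h. Randomly chosen cells tracked individually to trace movement in 2D.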

[16] = dose response 0.1-100 µM, no pre-incubation
[17] = proteins pre-incubated with compound before GTP addition
[18] = prolonged periods of time, data not shown

Cl.Cl.c1cc2cc(C3=NCCN3)ccc2cc1C1=NCCN1 [MINC1, 2,6-bis(4,5-dihydro-1H-imidazol-2-yl)naphthalene dihydrochloride]
effect on cell viability in slow growing cells (RWPE-1 cells): negligible effects on cell viability | inhibition of MgcRacGAP-stimulated activity, multiple-turnover assay [1]: did not detect any notable inhibition | wound-healing rate (MDA-MB-231 cells [2]): decreased wound-healing rates; also recorded: decreasing ability to migrate | activity towards BCR [3, 16]: no detectable activity | activity towards BCR, pre-incubation [3, 17]: no detectable activity | time of peak of cells with mitotic phenotype (A549 cells [4]): ≤ 9 h | percentage of multinucleated cells (A549 cells [4]; during 24h treatment): increased over time | cell cycle state (A549 cells [5]): arrested in G2/M-phase | effect on MgcRacGAP GAP activity, single turnover assay [6]: no effect | reported bioactivity [7]: marginal activity | time to cell rounding, non-synchronized cells (HeLa cells [8]; after compound addition): approximately 3 h | time to cell rounding, synchronized cells (HeLa cells [8]; after release from double thymidine block): 8 to 10 h | concentration at which cell death was observed (HeLa cells [8]; [18]): 80 µM | dissociation of Rac1-MgcRacGAP complex (Rac1-MgcRacGAP complex): slowed down the dissociation process; also recorded: decreased dissociation rate | multinucleated cells versus control (HeLa cells [9]): showed more multinucleated cells | concentration at which cell death was observed (MDA-MB-231 cells [10]; [18]): 80 µM | cell toxicity at concentrations that stop proliferation (MDA-MB-231 cells [10]; ≥20 µM, highly proliferative cells): without detectable cell toxicity | activity towards p50RhoGAP [11, 16]: no detectable activity | activity towards p50RhoGAP, pre-incubation [11, 17]: no detectable activity | maximum inhibition reached by dose response curves [12]: 80-90% | IC50 ([12]; IC50 MgcRacGAP, dose response 0.1-100 µM, no pre-incubation): 15 ± 5 µM | Hill slope ([12]; dose response, no pre-incubation): 0.9 | Hill slope, pre-incubation [12, 17]: 0.7 | tolerance of high concentration (A549 cells [13]): could tolerate such high concentrations | IC50 (MDA-MB-231 cells [14]; Homo sapiens, MDA-MB-231, 48 h, read-out: IC50 cell proliferation): 17 µM | concentration that caused cell proliferation to cease (MDA-MB-231 cells [14]; highly proliferative cells): ≥ 20 µM | cell motility (A549 cells [15]): lost almost all motility

Reference: PMC4435052 (Combinatorial Chemistry & High Throughput Screening, 2015)
